Data published in ChEMBL document CHEMBL1149277, “Antiestrogen binding site and estrogen receptor mediate uptake and distribution of 4-hydroxytamoxifen-targeted doxorubicin-formaldehyde conjugate in breast cancer cells” (J Med Chem, 2004).

Experiments:
[1] = tested on: MDA-MB-231 (Homo sapiens); assay: Drug uptake in MDA-MB-231 cells at 500 nM for 1 hr relative to MDA-MB-435 cells; settings: mda-mb-231, 1 h, 0.5 µM
[2] = tested on: MCF7; assay: Drug uptake in ER expressing MCF7 cells; assay type: ADME, cell-based; settings: human
Outline: (§1)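 Cells adhered overnight at 450000 per well, then were exposed to 0.5 µM drug for 1 h (uptake also at 20 and 40 min). They were trypsinized, washed cold, and held on ice in serum-free, phenol red-free RPMI. Flow cytometry: excitation 488 nm, emission 570–600 nm, 10000 cells, mean fluorescence minus drug-free background. Settings were fixed per cell line.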

[3] = target: T1, Anti-estrogen binding site (AEBS) (Homo sapiens) (UniProt Q15125+Q9UBM7); assay: Displacement of 0.5 nM [3H]tamoxifen from AEBS in MCF7 cell lysate relative to E/Z-4-hydroxytamoxifen; assay type: cell-free
Outline: (§2)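 AEBS source: MCF-7 cell lysate (sonicated, 12000g supernatant, diluted to 2.0 mg/mL protein, pH 7.4 lysis buffer with molybdate and protease inhibitors). [3H]tamoxifen at 5, 0.5 or 0.05 nM, with 1000 nM estradiol to saturate ER, plus cold competitor; 18 h at 4 °C. Dextran-coated charcoal strip, scintillation counting. Binding expressed relative to E/Z-4-OHT from reduction of bound tritium; competitors in duplicate.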

[4] = target: T1, Anti-estrogen binding site (AEBS) (Homo sapiens); assay: Binding affinity at AEBS; assay type: protein-complex assay
Outline: as §2

[5] = target: T1, Anti-estrogen binding site (AEBS) (Homo sapiens); assay: Displacement of 5 nM [3H]tamoxifen from AEBS in MCF7 cell lysate relative to E/Z-4-hydroxytamoxifen; assay type: cell-free
Outline: as §2

[6] = Growth inhibition of ER expressing Rtx6 cells after 4 hrs; assay type: functional; settings: Homo sapiens
[7] = tested on: MCF7; assay: Drug uptake in MCF7 cells at 500 nM for 1 hr relative to MDA-MB-435 cells; assay type: ADME, cell-based; settings: human, mcf7, 1 h, 0.5 µM
Outline: as §1

[8] = Drug uptake in ER expressing Rtx6 cells at 500 nM; assay type: ADME, cell-based; settings: human, 0.5 µM
Outline: as §1

[9] = target: T1, Anti-estrogen binding site (AEBS) (Homo sapiens); assay: Displacement of 0.05 nM [3H]tamoxifen from AEBS in MCF7 cell lysate relative to E/Z-4-hydroxytamoxifen; assay type: cell-free
Outline: as §2

[10] = tested on: MDA-MB-435; assay: Decrease in doxorubicin uptake in MDA-MB-435 cells at 10 uM after 1 hr relative to DOX-TEG-TAM; assay type: ADME, cell-based; design: scale not given: the % may be the effect or the level left; settings: human, mda-mb-435, 1 h
Outline: (§3)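 Competition read by flow cytometry. MDA-MB-435 cells adhered overnight, then given 0.5 µM anthracycline for 1 h with or without tamoxifen at various concentrations (up to 10 µM). Cells trypsinized and kept cold in serum-free, phenol red-free RPMI. Excitation 488 nm, emission 570–600 nm, 10000 cells. Mean fluorescence with drug-free background subtracted.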

[11] = tested on: MDA-MB-435; assay: Decrease doxorubicin-saliform uptake in MDA-MB-435 cells at 10 uM after 1 hr relative to DOX-TEG-TAM; assay type: ADME, cell-based; design: scale not given: the % may be the effect or the level left; settings: human, mda-mb-435, 1 h
Outline: as §3

[12] = tested on: MDA-MB-435; assay: Decrease in DOX-TEG-TAM uptake in MDA-MB-435 cells after 1 hr; assay type: ADME, cell-based; settings: human, mda-mb-435, 1 h
Outline: as §3

[13] = tested on: MDA-MB-435; assay: Decrease DOX-TEG-TAM uptake in MDA-MB-435 cells at 10 uM after 1 hr relative to control; assay type: ADME, cell-based; design: scale not given: the % may be the effect or the level left; settings: human, mda-mb-435, 1 h
Outline: as §3

[14] = Drug uptake in MCF7/Adr cells at 500 nM; assay type: ADME, cell-based; settings: human, nci/adr-res, 0.5 µM
Outline: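 MCF-7/Adr cells in log phase (RPMI 1640, 10% FBS), plated 450000 cells/well and adhered overnight; exposed to 0.5 μM drug (from 100× DMSO/1% AcOH stock) for 20, 40, 60 min. Cells were trypsinized, quenched and resuspended in cold serum-free, phenol red free RPMI, then held on ice. Flow cytometry: ex 488 nm, em 570–600 nm, 10000 cells; mean fluorescence minus drug-free background.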

[15] = tested on: MDA-MB-435; assay: Inhibition of DOX-TEG-TAM uptake in MDA-MB-435 cells; assay type: cell-based; settings: human
Outline: as §3

[16] = Inhibition of DOX-TEG-TAM uptake in ER expressing Rtx6 cells; assay type: cell-based; settings: human
Outline: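 Rtx-6 cells in tamoxifen-free medium got 0.5 µM conjugate for 1 h with or without estradiol at various concentrations. Flow cytometry of anthracycline fluorescence: excitation 488 nm, emission 570–600 nm, 10000 cells. Mean fluorescence minus drug-free background.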

## CC/C(=C(/c1ccc(O)cc1)c1ccc(OCCN(C)CCOCCOCCO/N=C/c2ccc(O)c(C(=O)NCN[C@H]3C[C@H](O[C@H]4C[C@](O)(C(=O)CO)Cc5c(O)c6c(c(O)c54)C(=O)c4c(OC)cccc4C6=O)O[C@@H](C)[C@H]3O)c2)cc1)c1ccccc1
[1]
  Drug uptake: 25%
[2]
  Relative Fluorescent Unit: 25
[3]
  Activity: 72%
[4]
  Activity: 60%
[5]
  Activity: 48%
[6]
  IC50: 67 nM
[7]
  Drug uptake: 25%
[8]
  Relative Fluorescent Unit: 14
[9]
  Activity: 70%

## CC/C(=C(\c1ccccc1)c1ccc(OCCN(C)C)cc1)c1ccccc1 [TAMOXIFEN]
[10]
  Activity: 8%
[11]
  Activity: 6%
[12]
  Activity: Dose-dependent effect
[13]
  Activity: 47%

## COc1cccc2c1C(=O)c1c(O)c3c(c(O)c1C2=O)C[C@@](O)(C(=O)CO)C[C@@H]3O[C@H]1C[C@H](NCNC(=O)c2ccccc2O)[C@H](O)[C@H](C)O1
[2]
  Relative Fluorescent Unit: 16
[6]
  IC50: 61 nM
[14]
  Relative Fluorescent Unit: 1

## C[C@]12CC[C@@H]3c4ccc(O)cc4CC[C@H]3[C@@H]1CC[C@@H]2O [ESTRADIOL]
[15]
  Activity: Not Active
[16]
  Activity: Dose-dependent effect
